Laboratory results: the RNAGym collection of RNA variant scans (doi:10.1126/science.aae0568)
Fewer inactive variants are shown than the library holds.

B1: tRNA (parent)
chain: GUUCCGUUGGCGUAAUGGUAACGCGUCUCCCUCCUAAGGAGAAGACUGCGGGUUCGAGUCCCGUACGGAACG

Variants of: B1
Experiment: yeast fitness relative to wild type (ratio to wild type); higher = fitter; tRNA-Arg(CCU), competitive growth, 37 C, YPD
Procedure, shortened: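 Start and end populations of a pooled competition were compared by 100-nucleotide paired-end sequencing of gene amplicons. The Saccharomyces cerevisiae strains carried tRNA-Arg(CCU) gene variants at the native genomic locus, synthesised with a 3% per-site mutation rate at 69 sites, and competed in YPD at 37°C for 24 hours in six parallel replicates. Darwinian fitness relative to wild type was based on the change in genotype frequencies. Genotypes required ≥ 100 starting reads, and estimates < 0.5 were set to 0.5.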
In the case of GUUCCGUUGGCGUAAUGGUAACGCGUCUCCCUGCUAAGGAGAAGACUGCGGAUUCGAGUCCCGUCCGGAACG [C33G G52A A65C], the yeast fitness is reported as ≤ 0.5.
With GUUCCGUUGGCGUAAUGGUAACGCGUCUCCCUGCUAAGCAGAAGACUGCGGGUUCGAGUCCCGUACGGCACG [C33G G39C A69C] the yeast fitness was ≤ 0.5.
With GUUCCGUUGGCGUAAUGGUAACGCGUCUCCCUGCUAAGGAGAAGACUGCGGGUUCGAGUCUGGUAUGGAACG [C33G C61U C62G C66U] the yeast fitness was ≤ 0.5.
With GUUCCGUUGGCGUAAUGGUAACGCGUCUCCCUGCUAAGGAGAAGACUGCGGGUUCCAGUCCUGUACGGAACG [C33G G56C C62U] the yeast fitness was ≤ 0.5.
In the case of GUUCCGUUGGCGUAAUGGUAACGCGUCUCCCUGCUAAGGAGAAGACUGCGGGUUCGAGUUCCGUACGGUACG [C33G C60U A69U], the yeast fitness is reported as ≤ 0.5.
In the case of GUUCCGUUGGCGUAAUGGUAACGCGUCUCCCUGCUAAGGACACGACUGCGGGUUCGAGUCCCGUACCGAACG [C33G G41C A43C G67C], the yeast fitness is reported as ≤ 0.5.
In the case of GUUCCGUUGGCGUAAUGGUAACGCGUCUCCCUGAUAAGGCGAAGACUGCGGGUUCGAGUCCCGUACGGAACG [C33G C34A A40C], the yeast fitness is reported as ≤ 0.5.
For GUUCCGUUGGCGUAAUGGUAACGCGUCUCCCUGCUAAGGAGAAGACUACGGGUUCGAGUCCCGUAGGGACCG [C33G G48A C66G A70C], the yeast fitness was 0.524.
With GUUCCGUUGGCGUAAUGGUAACGCGUCUCCCUGCUAAGGAGAAGACUGCGGGUUUCAGUCCCGUACGGCACG [C33G C55U G56C A69C] the yeast fitness was 0.831.
With GUUCCGUUGGCGUAAUGGUAACGCGUCUCCCUGCUAAGGAGAAGACUGCGGGUUCCAGUCCCGUACGGAACG [C33G G56C] the yeast fitness was 0.679.
For GUUCCGUUGGCGUAAUGGUAACGCGUCUCCCUGUUAAGGAGAAGACUGCGGGCUCGAGUCUCGUACGGAACG [C33G C34U U53C C61U], the yeast fitness was ≤ 0.5.
With GUUCCGUUGGCGUAAUGGUAACGCGUCUCCCUGCUAAGGAGAAGUUUGCGGGUUCGAGUCCCGUACGGAACG [C33G A45U C46U] the yeast fitness was ≤ 0.5.
Variant GUUCCGUUGGCGUAAUGGUAACGCGUCUCCCUGCUAAGGAGAAGACUGCGGGUUCGAGUCCCGUAGGGAACG [C33G C66G] has a yeast fitness of 0.604.
For GUUCCGUUGGCGUAAUGGUAACGCGUCUCCCUGCUAAGGAGAAGACUGCGAGAUCAAGUCCCGUACCGAACG [C33G G51A U53A G56A G67C], the yeast fitness was ≤ 0.5.
GUUCCGUUGGCGUAAUGGUAACGCGUCUCCCUGCUAAGGAGAAGACUGCGGGUUCGAGUCCCGUACGGUACG [C33G A69U] gave a yeast fitness of 0.764.
Work on GUUCCGUUGGCGUAAUGGUAACGCGUCUCCCUGCUAAGGAGAAGACUGCGGGUUCGAGUCCCGUACGGCACG [C33G A69C] yielded a yeast fitness of 0.742.
In the case of GUUCCGUUGGCGUAAUGGUAACGCGUCUCCCUGCUAAGGAGAAGACAGCGGGUUCGAGUCUCGUACGGUACG [C33G U47A C61U A69U], the yeast fitness is reported as 0.573.
Work on GUUCCGUUGGCGUAAUGGUAACGCGUCUCCCUGCUAAGGAGAAGACUGCGGGUUCGAGUCUCGUACAGAACG [C33G C61U G67A] yielded a yeast fitness of 0.649.
Work on GUUCCGUUGGCGUAAUGGUAACGCGUCUCCCUGCUAAGGAGAAGACUGCGGGUUCGAGUCCCGUACGCAACG [C33G G68C] yielded a yeast fitness of 0.558.
GUUCCGUUGGCGUAAUGGUAACGCGUCUCCCUGCUAAGGAGAAGACUGCGGGUUCGAGUCCCGUACGAAACG [C33G G68A] gave a yeast fitness of 0.671.
GUUCCGUUGGCGUAAUGGUAACGCGUCUCCCUGCUAAGGAGAAGACAGCGGGUUCGAGUCCCGGACGGAACG [C33G U47A U64G] showed a yeast fitness of 0.77.
For GUUCCGUUGGCGUAAUGGUAACGCGUCUCCCUGGUAAGGAGACGACUCCGGGUUCGAGUCCUGUACGGAACG [C33G C34G A43C G48C C62U], the yeast fitness was ≤ 0.5.
With GUUCCGUUGGCGUAAUGGUAACGCGUCUCCCUGGAAAGGAGAAAACUGCGGGUUCGAGUCCCGUACGGAACG [C33G C34G U35A G44A] the yeast fitness was ≤ 0.5.
With GUUCCGUUGGCGUAAUGGUAACGCGUCUCCCUGAUAAGGAGAGGACUGCGGGUUCGAGUCUCGUCCGGAACG [C33G C34A A43G C61U A65C] the yeast fitness was ≤ 0.5.
With GUUCCGUUGGCGUAAUGGUAACGCGUCUCCCUGCUAAGGACAAGACUGCGGGUUCCAAUCCCCUUCGGAACG [C33G G41C G56C G58A G63C A65U] the yeast fitness was 0.587.
With GUUCCGUUGGCGUAAUGGUAACGCGUCUCCCUGCUAAGAAGAAGACUGGGGGUACGAGUCCCGUACGGAACG [C33G G39A C49G U54A] the yeast fitness was ≤ 0.5.
With GUUCCGUUGGCGUAAUGGUAACGCGUCUCCCUGCUAAGGAGAAGACUGCGCGUUCGAGUCCCGUAGCGAACG [C33G G51C C66G G67C] the yeast fitness was ≤ 0.5.
With GUUCCGUUGGCGUAAUGGUAACGCGUCUCCCUGCUAAGGAGAAGACUGAGGGUUCGAGUCCCGUACGGAACG [C33G C49A] the yeast fitness was 0.628.
In the case of GUUCCGUUGGCGUAAUGGUAACGCGUCUCCCUGCUAAGGAGAAGACUGCGGGUUCGAGUUCCGUACGGAACG [C33G C60U], the yeast fitness is reported as ≤ 0.5.
GUUCCGUUGGCGUAAUGGUAACGCGUCUCCCUGUUAAGGAGAAGACUGCGGGUUCGAGUCCCGUACGAAACG [C33G C34U G68A] gave a yeast fitness of 0.582.
GUUCCGUUGGCGUAAUGGUAACGCGUCUCCCUGAUAAGGAGAGGACUGCGGGUUAGAGUCCCGUACGGAACG [C33G C34A A43G C55A] gave a yeast fitness of 0.635.
For GUUCCGUUGGCGUAAUGGUAACGCGUCUCCCUGCUAACGAGAAGAGUGCGGGCUCGAGUCCCGUACGGCACG [C33G G38C C46G U53C A69C], the yeast fitness was ≤ 0.5.
GUUCCGUUGGCGUAAUGGUAACGCGUCUCCCUGCUAAGCAGAAGACUGCGGGUUUGAGUCCCGUACGGAACG [C33G G39C C55U] showed a yeast fitness of 0.515.
For GUUCCGUUGGCGUAAUGGUAACGCGUCUCCCUGCCAAGAAGAAGACUGCGGGUUCGAGUCCCGUACGGAACG [C33G U35C G39A], the yeast fitness was ≤ 0.5.
In the case of GUUCCGUUGGCGUAAUGGUAACGCGUCUCCCUGCUAAGGAGAAGACUGCGGGUUCGUGUCCUGUACGGAACG [C33G A57U C62U], the yeast fitness is reported as ≤ 0.5.
In the case of GUUCCGUUGGCGUAAUGGUAACGCGUCUCCCUGCUAAGGAGAAGAUUGCGGGUUCGAGUUCCGUACGGAACG [C33G C46U C60U], the yeast fitness is reported as ≤ 0.5.
In the case of GUUCCGUUGGCGUAAUGGUAACGCGUCUCCCUGCUAAGGAGAAGACAGCGGGUUCGAGUCACGUAUGGAACG [C33G U47A C61A C66U], the yeast fitness is reported as ≤ 0.5.
